Measurements published in article PMC4618645 (Pharmacology Research & Perspectives, 2015).
Several values for one entry are separate records, joined by “and”; a condition that tells them apart may be missing. Identical values can stand only once. Entries after “also recorded” stand apart in the source; their conditions may differ. Like-named read-outs stand apart in the source and are kept apart here.

Assays:
CYP2D6 [1] = conditions: humans; ref O'Mathuna et al. [2008]; cited from earlier work
CYP2D6 [2] = conditions: CYP2D6 with MDMA in human liver microsomes; ref Heydari et al. [2004]; cited from earlier work
[3] = tested on: CYP2C-mediated diclofenac hydroxylation activity; type: in vivo, rat; conditions: rats, sesamin 0, 10, 100 mg/kg bw for 7 days
In short: (§1)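 Male Sprague–Dawley rats were acclimated for 7 days before dosing. Liver microsomes: liver rinsed in ice-cold saline, homogenized in four volumes of ice-cold 1.15% KCl, spun at 10,000g for 20 min, then the supernatant at 100,000g for 60 min. The pellet was resuspended in 20 mmol/L phosphate buffer (pH 7.4) with 1.15% KCl. Protein was measured by bicinchoninate assay.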

rat CYP2C = type: in vivo; conditions: rats, sesamin 0, 10, 100 mg/kg bw for 7 days
In short: as §1

[4] = humans, sesamin supplement 50 mg/day for 28 days; ref Tomimori et al. [2013]; cited from earlier work
[5] = Plasma concentration of sesamin in rats; type: in vivo; conditions: rat, po, 100 mg/kg
In short: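 Test compound in corn oil was given intragastrically by feeding needle. The organic phase was dried and the residue taken up in 100 μL acetonitrile. HPLC: methanol/0.05% TFA gradient, fluorescence ex 298/em 325 nm; mean ± SD, n = 12.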

[6] = Pharmacokinetics of diclofenac in rats after 3 days administration of sesamin; type: in vivo, rat; conditions: for AUC(0-t) / Cmax / Tmax / half-life: rat, plasma, po, 10 mg/kg; for AUC(0-t): AUC0–24 h; for AUC(0-t) / Cmax / Tmax: diclofenac 10 mg/kg bw intragastric; for half-life: t1/2, diclofenac 10 mg/kg bw intragastric
[7] = tested on: rat CYP2C (rat liver microsomes); type: biochemical
In short: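 Rat liver microsomes (0.5 mg protein/mL) with 1 mmol/L NADPH in 100 mmol/L phosphate (pH 7.4), 37°C. Test compound in DMSO (20 μmol/L final) versus DMSO reference. Difference spectra (400–500 nm) were taken at 0–120 min, tracking A459 minus A500. Parent and catechol metabolites were quantified in parallel by HPLC of methanol-quenched aliquots taken at the same times. Mean ± SD, at least duplicates.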

[8] = Estimation of the maximum inlet concentration to the liver; set-up: species or system human; conditions: for absorption rate constant: assumed, roughly estimated from the data by Tomimori et al. [2013]; for maximum inlet concentration to the liver: humans, following the 50 mg oral dose, eqn. 1
[9] = biological target: T1, CYP2C in rat liver microsomes (CYP2C11) (Rattus norvegicus, UniProt P08683); type: biochemical
T1 sequence (P08683 1-500): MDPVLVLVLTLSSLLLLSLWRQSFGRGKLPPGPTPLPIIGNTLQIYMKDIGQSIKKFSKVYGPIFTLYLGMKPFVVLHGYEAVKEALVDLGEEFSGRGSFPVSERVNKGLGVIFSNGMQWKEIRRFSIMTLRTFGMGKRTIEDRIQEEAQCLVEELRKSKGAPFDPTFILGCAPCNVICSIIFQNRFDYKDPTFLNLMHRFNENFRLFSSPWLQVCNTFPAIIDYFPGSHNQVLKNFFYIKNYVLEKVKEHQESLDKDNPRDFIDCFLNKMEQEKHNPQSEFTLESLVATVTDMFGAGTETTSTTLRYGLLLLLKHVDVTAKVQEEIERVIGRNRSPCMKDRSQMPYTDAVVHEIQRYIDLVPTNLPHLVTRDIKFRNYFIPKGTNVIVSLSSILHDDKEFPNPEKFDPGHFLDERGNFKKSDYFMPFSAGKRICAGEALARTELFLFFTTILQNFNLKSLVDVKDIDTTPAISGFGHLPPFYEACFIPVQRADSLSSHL

[10] = Hepatic sesamin concentration in rats; type: in vivo; conditions: rat, liver, oral, 100 mg/kg
[11] = type: in vivo, rat; conditions: rats
recombinant rat CYP2C11 = biological target: T2, recombinant rat CYP2C11 (Rattus norvegicus, UniProt P08683); experiment: Sesamin-induced difference spectrum of recombinant rat CYP2C11; type: biochemical; conditions: recombinant rat CYP2C11, NADPH, 20 μmol/L sesamin
T2 sequence (P08683 1-500): T1 sequence (P08683 1-500)
In short: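 Recombinant rat CYP2C11 from baculovirus-infected insect cells (50 pmol/mL) with 1 mmol/L NADPH in 100 mmol/L phosphate (pH 7.4) at 37°C. Test compound in DMSO (20 μmol/L final) went into the sample cuvette and an equal volume of DMSO into the reference. Difference spectra were recorded over 400–500 nm after 7 and 60 min incubation.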

CYP2C9 [12] = conditions: cited from earlier work
[13] = assumed; ref Moazzami et al. [2007]; cited from earlier work
CYP2C9 [14] = biological target: CYP2C9 (Homo sapiens, UniProt P11712); type: biochemical; conditions: human liver microsomes, pH 7.4, probe diclofenac (100 μmol/L), diclofenac hydroxylation
Chain of CYP2C9 (Homo sapiens, UniProt P11712) (P11712 whole entry): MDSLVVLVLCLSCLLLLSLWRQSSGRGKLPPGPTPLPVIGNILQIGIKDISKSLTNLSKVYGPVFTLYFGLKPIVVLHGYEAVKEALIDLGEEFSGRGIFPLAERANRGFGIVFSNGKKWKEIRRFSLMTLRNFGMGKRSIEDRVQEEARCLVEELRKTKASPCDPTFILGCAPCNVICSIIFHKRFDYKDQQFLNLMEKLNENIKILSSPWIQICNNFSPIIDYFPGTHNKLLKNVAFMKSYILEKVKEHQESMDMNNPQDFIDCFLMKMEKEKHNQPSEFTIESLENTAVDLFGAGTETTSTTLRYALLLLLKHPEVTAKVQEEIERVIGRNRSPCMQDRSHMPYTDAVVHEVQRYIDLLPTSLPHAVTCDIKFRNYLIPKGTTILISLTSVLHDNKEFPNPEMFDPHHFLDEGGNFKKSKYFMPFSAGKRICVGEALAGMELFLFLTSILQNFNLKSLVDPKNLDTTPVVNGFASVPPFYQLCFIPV

[15] = after sesamin 10 mg/kg bw for 3 days
[16] = after sesamin 100 mg/kg bw for 3 days
[17] = control (0 mg/kg bw sesamin for 3 days)

For `CNC(C)Cc1ccc2c(c1)OCO2` (centres unmarked) [MDMA, 3,4-Methylenedioxymethamphetamine], the “increase of dextromethorphan AUC0-8 h when administered with MDMA” value (CYP2D6 [1]) is listed as “approximately 10 fold”, the “increase of dextromethorphan AUC after MDMA administration” value (CYP2D6 [1]) is listed as “approximately 10 fold” and the “increase of dextromethorphan Cmax after MDMA administration” value (CYP2D6 [1]) is listed as “approximately 10 fold”. For the same molecule, the kinact (CYP2D6 [2]) was 0.12 to 0.26 min⁻¹.

For `c1cc2c(cc1[C@H]1OC[C@H]3[C@@H]1CO[C@@H]3c1ccc3c(c1)OCO3)OCO2` [sesamin], the “diclofenac hydroxylation activity in liver microsomes” value [3] is listed as “no significant effects; also recorded: no significant differences; also recorded: no remarkable change”, the “expression of CYP2C protein in liver microsomes” value (rat CYP2C) is listed as “no significant differences; also recorded: no remarkable change” and the “accumulation after repeated administration” value [4] is listed as “did not detect the accumulation; also recorded: no accumulation”. For the same molecule, the Cmax [5] was 33 ng/mL and 94 nM, the Tmax [5] was 1.2 ± 0.6 h and the “effect of sesamin on pharmacokinetic parameters of diclofenac (Cmax, Tmax, AUC)” value ([6]; sesamin 0, 10, 100 mg/kg bw for 3 days, then diclofenac 10 mg/kg bw) was “No significant differences”. For the same molecule, the “half-life time of the MI complex of sesamin” value ([7]; rat liver microsomes) was 0.167 h, the “time to disappearance of the 459 nm peak after the termination of the metabolism” value ([7]; rat liver microsomes) was no more than 30 min and the “conversion of sesamin to SC-2 via SC-1” value ([7]; rat liver microsomes 0.5 mg/mL, 20 μmol/L sesamin, at 60 min) was “almost all of sesamin was converted to SC-2 via SC-1”. For the same molecule, the “peak of sesamin-induced difference spectrum (MI complex)” value ([7]; rat liver microsomes, NADPH, 20 μmol/L sesamin, 37°C) was 459 nm, the absorption rate constant [8] was 0.5 h⁻¹ and the “maximum inlet concentration to the liver” value [8] was 130 nmol/L. The kinact [9] was 0.00132 s⁻¹, the “inhibition of 4'- and 5-hydroxylation activities toward diclofenac” value ([9]; rat liver microsomes, sesamin 0-50 μmol/L, preincubation 0, 5, 10 min) was “time- and concentration-dependently inhibited” and the kinact/KI ([9]; read-out: kinact/Ki app) was 48.3 M⁻¹ s⁻¹. The concentration at 1 h [10] was 390 ng/g and 1.1 µM, the “effect of sesamin on the diclofenac pharmacokinetics” value ([11]; sesamin 0, 10, 100 mg/kg bw and diclofenac 10 mg/kg bw simultaneously) was “no significant effects” and the “peak of sesamin-induced difference spectrum (MI complex)” value (recombinant rat CYP2C11) was 459 nm. The kinact (CYP2C9 [12]; CYP2C9 with sesamin in human liver microsomes, ref Yasuda et al. [2010]) was 0.13 min⁻¹, the fraction absorbed [13] was 30% and the kinact (CYP2C9 [14]) was 0.00217 s⁻¹. It also gave a kinact/KI (CYP2C9 [14]) of 96.7 M⁻¹ s⁻¹.

`O=C(O)Cc1ccccc1Nc1c(Cl)cccc1Cl` [diclofenac] gave an AUC(0-t) [6, 15] of 4620 ng·h/mL, an AUC(0-t) [6, 16] of 6930 ng·h/mL and an AUC(0-t) [6, 17] of 4880 ng·h/mL. For the same molecule, the Cmax [6, 15] was 1200 ± 500 ng/mL, the Cmax [6, 16] was 1300 ± 600 ng/mL and the Cmax [6, 17] was 1800 ± 800 ng/mL. The Tmax [6, 15] was 7 min, the Tmax [6, 16] was 7.2 min and the Tmax [6, 17] was 5.4 min. For the same molecule, the half-life [6, 15] was 14.8 ± 9.3 h, the half-life [6, 16] was 11.1 ± 6.8 h and the half-life [6, 17] was 10.6 ± 2.9 h. The AUC(0-t) ([11]; rat, plasma, po, 10 mg/kg, AUC0–24 h, diclofenac 10 mg/kg bw intragastric, control (0 mg/kg bw sesamin at same time)) was 5480 ng·h/mL, the Cmax ([11]; rat, plasma, po, 10 mg/kg, Cmax, diclofenac 10 mg/kg bw intragastric, control (0 mg/kg bw sesamin at same time)) was 2100 ± 1700 ng/mL and the Tmax ([11]; rat, plasma, po, 10 mg/kg, Tmax, diclofenac 10 mg/kg bw intragastric, control (0 mg/kg bw sesamin at same time)) was 5.6 min. The half-life ([11]; rat, plasma, po, 10 mg/kg, t1/2, diclofenac 10 mg/kg bw intragastric, control (0 mg/kg bw sesamin at same time)) was 9.8 ± 5.1 h.

For `c1cc2c(cc1[C@H]1OC[C@H]3[C@@H]1CO[C@@H]3c1ccc3c(c1)OCO3)OCO2` [episesamin], the “accumulation after repeated administration” value [4] is given as “did not detect the accumulation; also recorded: no accumulation”, the absorption rate constant [8] is given as 1.5 h⁻¹ and the “maximum inlet concentration to the liver” value [8] is given as 410 nmol/L. The “kinact/Ki value for recombinant human CYP2C9 relative to sesamin” value (CYP2C9 [12]; recombinant human CYP2C9, ref previous studies of the authors) was “five times smaller” and the “kinact/Ki app for CYP2C9 relative to sesamin” value (CYP2C9 [12]; ref Yasuda et al. [2012]) was “approximately one-fifth”.
